Active and inactive are the calls of the source. The rule behind the calls is not given here.

The term IC50 denotes the concentration at which inhibition is half-maximal.

In assay [1] the target is T1, Vitamin D3 receptor (Rattus norvegicus) (UniProt P13053).
T1 sequence (whole entry): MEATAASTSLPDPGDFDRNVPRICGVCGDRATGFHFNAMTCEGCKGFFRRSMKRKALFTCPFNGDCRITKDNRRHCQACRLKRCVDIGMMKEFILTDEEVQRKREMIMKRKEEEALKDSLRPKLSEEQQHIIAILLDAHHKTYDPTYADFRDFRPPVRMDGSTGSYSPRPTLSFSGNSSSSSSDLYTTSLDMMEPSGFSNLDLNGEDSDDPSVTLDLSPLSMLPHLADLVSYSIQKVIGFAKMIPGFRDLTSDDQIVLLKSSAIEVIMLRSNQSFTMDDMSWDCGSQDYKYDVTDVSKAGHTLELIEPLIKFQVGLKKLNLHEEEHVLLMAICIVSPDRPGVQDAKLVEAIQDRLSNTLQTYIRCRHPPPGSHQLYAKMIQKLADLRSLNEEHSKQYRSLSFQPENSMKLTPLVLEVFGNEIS
Description: Covalent binding affinity to rat VDR LBD (116 to 423 residues, 165-211 residues) assessed as covalently modified protein level at 5 equivalents by ESI-MS analysis. To be noted: TDE = time-dependent effect. An outline of the steps:
(§1)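 Rat VDR-LBD (residues 116−423, Δ165−211) concentrated in 50 mM ammonium acetate pH 6.5, 10 μM, incubated with 5 equiv ligand at room temperature. Samples sampled over time (up to 6 h, or 24 h), infused at 30 μL/min, analysed by positive-ion ESI-MS, m/z 100−4000. Spectra deconvoluted to unmodified versus ligand-adduct protein mass peaks.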

The target in assay [2] is T1, Vitamin D3 receptor (Rattus norvegicus). Description: Covalent binding affinity to rat VDR LBD (116 to 423 residues, 165-211 residues) at 5 equivalents by ESI-MS analysis. A digest of the protocol: as §1
Assay [3] addresses T2, Vitamin D3 receptor (Homo sapiens) (UniProt P11473).
T2 sequence (whole entry): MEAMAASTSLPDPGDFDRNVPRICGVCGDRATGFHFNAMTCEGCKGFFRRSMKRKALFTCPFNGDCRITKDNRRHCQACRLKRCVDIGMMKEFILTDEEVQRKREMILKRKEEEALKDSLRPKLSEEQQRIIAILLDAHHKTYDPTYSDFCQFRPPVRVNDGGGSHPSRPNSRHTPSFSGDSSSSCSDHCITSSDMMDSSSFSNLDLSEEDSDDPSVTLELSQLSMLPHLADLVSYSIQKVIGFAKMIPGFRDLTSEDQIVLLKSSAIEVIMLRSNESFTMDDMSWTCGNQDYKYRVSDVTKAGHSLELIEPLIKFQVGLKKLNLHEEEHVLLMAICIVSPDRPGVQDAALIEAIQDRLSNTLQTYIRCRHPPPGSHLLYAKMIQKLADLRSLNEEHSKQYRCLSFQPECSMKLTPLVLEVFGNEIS
Description: Displacement of [3H]-1,25D3 from C-terminal GST-tagged human recombinant VDR LBD expressed in Escherichia coli BL21 (DE3) after 16 hrs by radioligand binding assay relative to 1,25D3. An outline of the steps:
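Competitive binding against [3H]-1,25D3 using human VDR-LBD expressed as C-terminal GST fusion from pGEX-VDR in E. coli BL21; IC50 derived.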
In general terms: In a radioligand displacement assay an active substance lowers the binding of a labelled ligand.

In assay [4] the target is T2, Vitamin D3 receptor (Homo sapiens). In words: Agonist activity at human full-length VDR expressed in HEK293 cells by osteopontin luciferase reporter gene assay. It counts as cell-based. An outline of the steps: (§2)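 Dual luciferase reporter in Cos7 or HEK293 cells cotransfected with full-length human VDR plasmid (pCMX-hVDR), reporter carrying three copies of osteopontin VDRE (SPPx3-TK-Luc) and sea pansy luciferase control (pRL-CMV). Activity normalized to 1,25D3 set as 1: 10−8 M in Cos7, 10−9 M in HEK293.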
On the technique in general: Reporter assays use an easily measured gene product as a stand-in for the process of interest.

Assay [5] has the same target. In words: Agonist activity at human full-length VDR expressed in African green monkey COS7 cells by osteopontin luciferase reporter gene assay. Type of assay: cell-based. A digest of the protocol:
as §2

The target in assay [6] is T1, Vitamin D3 receptor (Rattus norvegicus). In words: Covalent binding affinity to rat VDR LBD (116 to 423 residues, 165-211 residues) at 2 equivalents after 24 hrs by ESI-MS analysis.
For assay [7], the target named is T3, Vitamin D3 receptor (Homo sapiens, UniProt P11473).
T3 sequence (P11473 whole entry): T2 sequence (whole entry)
Description: Displacement of [3H]-1,25D3 from C-terminal GST-tagged human recombinant VDR LBD expressed in Escherichia coli BL21 (DE3) after 16 hrs by radioligand binding assay.

Assay [8] concerns the target T1, Vitamin D3 receptor (Rattus norvegicus). Description: Irreversible covalent binding affinity to rat VDR LBD (116 to 423 residues, 165-211 residues) at 2 equivalents after 24 hrs followed by compound wash out and subsequent addition of 10 equivalents of 1,25D3 and measured after 24 hrs by ESI-MS analysis. An outline of the steps: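 Rat VDR-LBD (Δ165−211) incubated with ligand for 24 h; covalent adduct confirmed by ESI-MS, then buffer exchanged to ligand-free buffer and 10 equiv 1,25D3 added. Positive-ion ESI-MS read for retained modified versus exchanged protein peaks.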

Assay [9] has the same target. In words: Covalent binding affinity to rat VDR LBD (116 to 423 residues, 165-211 residues) assessed as time duration for complete covalent bond formation with protein at 5 equivalents by ESI-MS analysis. A digest of the protocol:
as §1

For assay [10] the target is unchanged. Description: Covalent binding affinity to rat VDR LBD (116 to 423 residues, 165-211 residues) at 5 equivalents after 30 hrs by ESI-MS analysis.

On to `C=CC(=O)CC[C@@H](C)[C@H]1CC[C@H]2/C(=C/C=C3C[C@@H](O)C(=C)[C@H](O)C3)CCC[C@]12C`, for which the Activity entry in [1] is “Tde”. The outcome in assay [2], in assay [4], in assay [5], in assay [6] and in assay [8] was Active. The Ratio IC50 in [3] came out at 0.055. Moreover, in [7], the IC50 was 1.1 nM. Besides, the TIME in assay [9] was found to be 1.5 h.

Consider `C=C1[C@H](O)CC(=C/C=C2\CCC[C@]3(C)[C@@H]([C@H](C)C(=O)/C=C/C=C/C)CC[C@@H]23)C[C@H]1O`, for which the Ratio IC50 in assay [3] came to 0.022. The result in [4], in assay [5] and in assay [10] was Active. For the same compound, in assay [7], the IC50 was 2.3 nM.

For the compound `C=C1[C@H](O)CC(=C/C=C2\CCC[C@]3(C)[C@@H]([C@H](C)CCC(=O)/C=C/C)CC[C@@H]23)C[C@H]1O`, the Activity entry in assay [1] was “Tde”. Also, the result in [2], in assay [4], in assay [5], in [6] and in [8] was Active. Further, the Ratio IC50 in assay [3] is 0.034. Moreover, in [7], the IC50 was found to be 1.8 nM. In addition, in assay [9], the TIME amounted to 3 h.
